Consider four molecules from ChEMBL document CHEMBL1123375, “Carbocyclic puromycin: synthesis and inhibition of protein biosynthesis” (1986).

Assay [1] concerns Escherichia coli. The experiment in a line: (§1) Kinetic constant was evaluated by using peptidyl transferase assay against Escherichia coli ribosome system. Format: functional. The gist of the method:
(§2)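 Ac-[14C]-L-Phe-tRNA (21 pmol) prebound 8 min at 28°C to washed E. coli ribosomes (2.78 A260 units) with poly(U), 1.50 mM GTP, FWR, 20 mM Mg(OAc)2, 130 mM Tris-HCl pH 7.5, 130 mM NH4Cl. Reaction started with puromycin compound in water, run for timed intervals, then stopped with NaOH. Ethyl acetate-extracted product counted, blank-corrected. Km and Vmax by Wilkinson analysis, triplicates.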

Assay [2] deals with Escherichia coli. The experiment in a line: Ratio of kinetic parameter Vmax to that of Km in Escherichia coli ribosome system. The arrangement: unit not given here. The gist of the method:
as §2

The species named for assay [3] is Rattus norvegicus. In words: Ratio of kinetic parameter Vmax to that of Km in Rat liver ribosome. The arrangement: unit not given here. Summed up: (§3)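 Ac-[3H]-L-Phe-tRNA (22 pmol) prebound 60 min at 37°C to rat liver ribosomes (4.0 A260 units) with poly(U), 1.6 mM GTP, FWR, 15 mM Mg(OAc)2, 100 mM Tris-HCl pH 7.5, 100 mM NH4Cl. Mixture added to puromycin compound, 37°C for varying times. Product extracted into ethyl acetate and counted. Km and Vmax by Wilkinson analysis.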

In assay [4] the test system is Escherichia coli. In words: Substrate efficiency was evaluated by using peptidyl transferase assay against Escherichia coli ribosome system. Format: functional. Summed up:
as §2

Assay [5] can be described thus: Compound was evaluated for the cytotoxicity by using P-388 in vitro assay against P-388 mouse lymphoid leukemia cells in 4 mL of Fischer's medium with 10% horse serum. Format: functional. The conditions noted are these: P388, read-out: ED50 (the source's name). Summed up: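 Twofold dilution series in duplicate tubes, each seeded with 4×10^5 cells, incubated 72 h at 37°C, stoppered and held at a 30° angle without agitation, rotated twice daily. Growth read by hemocytometer count, inoculum subtracted. Percent inhibition calculated against controls, ED50 derived from this.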

For assay [6], the species on record is Rattus norvegicus. The experiment in a line: Substrate efficiency was evaluated by using peptidyl transferase assay against Rat liver ribosome system. It is filed as functional. The gist of the method:
as §3

The subject of assay [7] is Escherichia coli. The description is as §1. The gist of the method: as §2
Assay [8] is filed under the species Rattus norvegicus. In words: (§4) Kinetic constant was evaluated by using peptidyl transferase assay against Rat liver ribosome system. Summed up: as §3
The species named for assay [9] is Rattus norvegicus. In words: Substrate efficiency was evaluated by using peptidyl transferase assay against Rat liver ribosome system. Format: functional. Summed up:
as §3

The species entered for assay [10] is Rattus norvegicus. In words: Substrate efficiency of the compound was evaluated by using peptidyl transferase assay against Rat liver ribosome system. It is filed as functional. Summed up: as §3
Assay [11] is filed under the species Rattus norvegicus. Described as §4. It is filed as functional. The gist of the method: as §3

Values after ≈ are worked out from the molar mass of the structure shown.

The Km is the concentration of substrate that gives half-maximal velocity. As to `COc1ccc(CC(N)C(=O)N[C@@H]2[C@@H](CO)C[C@@H](n3cnc4c(N(C)C)ncnc43)[C@@H]2O)cc1` (stereo partly specified), the Km with Escherichia coli [1] stood at 187 µM; in the assay listed under Rattus norvegicus [8] it was 300 µM. Besides, the Ratio in the assay on Escherichia coli [2] worked out at 4540; in the assay filed under Rattus norvegicus [3], 12400. For the same molecule, the results for the Efficiency in the assay with Escherichia coli [4] and in the assay listed under Rattus norvegicus [6] were 45% and 22%, respectively. Besides, the EC50 in [5] turned out to be 0.3 µg/mL (≈ 0.639 µM). The values for the Vmax with Escherichia coli [7] and in the assay filed under Rattus norvegicus [8] were 850 c.p.m and 3720 c.p.m, respectively.

For `COc1ccc(CC(N)C(=O)N[C@@H]2CC[C@@H](n3cnc4c(N(C)C)ncnc43)[C@@H]2O)cc1` (stereo partly specified), the Ratio with Escherichia coli [2] turned out to be 3420; in the assay filed under Rattus norvegicus [3], 3160. Further, the Efficiency came out at 34% in the assay with Escherichia coli [4] and 5.7% in the assay listed under Rattus norvegicus [9]. In addition, in assay [5], the EC50 came out at 0.8 µg/mL (≈ 1.82 µM). The results for the Km in the assay on Escherichia coli [7] and in the assay filed under Rattus norvegicus [8] were 188 µM and 276 µM, respectively. Moreover, the Vmax in the assay with Escherichia coli [7] was determined as 644 c.p.m; in the assay filed under Rattus norvegicus [8], 871 c.p.m.

`COc1ccc(CC(N)C(=O)N[C@H]2[C@@H](O)[C@H](n3cnc4c(N(C)C)ncnc43)O[C@@H]2C)cc1` (stereo partly specified): the Km in the assay with Escherichia coli [1] amounted to 230 µM; in the assay listed under Rattus norvegicus [8], 610 µM. The Ratio with Escherichia coli [2] worked out at 8220; in the assay filed under Rattus norvegicus [3], 23300. The figures for the Efficiency with Escherichia coli [4] and in the assay filed under Rattus norvegicus [10] were 81% and 42%, respectively. Moreover, the EC50 in [5] worked out at 0.3 µg/mL (≈ 0.659 µM). The results for the Vmax in the assay with Escherichia coli [7] and in the assay filed under Rattus norvegicus [8] were 1890 c.p.m and 14200 c.p.m, respectively.

As for `COc1ccc(C[C@H](N)C(=O)N[C@H]2[C@@H](O)[C@H](n3cnc4c(N(C)C)ncnc43)O[C@@H]2CO)cc1` [PUROMYCIN], the Michaelis constant (Km) in the assay with Escherichia coli [1] amounted to 186 µM; in the assay listed under Rattus norvegicus [11], 255 µM. The Ratio in the assay with Escherichia coli [2] was 10200; in the assay listed under Rattus norvegicus [3], 55700. Also, the Efficiency with Escherichia coli [4] and in the assay filed under Rattus norvegicus [6] was 100% throughout. In addition, the EC50 in assay [5] amounted to 0.3 µg/mL (≈ 0.636 µM). The Vmax in the assay with Escherichia coli [7] came out at 1890 c.p.m; in the assay filed under Rattus norvegicus [8], 14200 c.p.m.
